Data taken from paper PMC7717452 (Journal of Enzyme Inhibition and Medicinal Chemistry, 2020).
“And” between values parts separate entries of the source, which are not always exact repeats. Identical values can stand only once. Like-named read-outs stand apart in the source and are kept apart here.

Legend:
[1] = target: T1, LiTryS (Leishmania infantum trypanothione synthetase) (Leishmania infantum, UniProt A4I2Z3); assay: TryS activity end-point assay; format: biochemical; conditions: for IC50: ± 2σ, ∼30 assumed for 50 ± 5% inhibition at 30 µM; for % TryS inhibition at 30 µM, LiTryS: NA = not active (enzyme activity > 95%)
T1 sequence (A4I2Z3 1-652): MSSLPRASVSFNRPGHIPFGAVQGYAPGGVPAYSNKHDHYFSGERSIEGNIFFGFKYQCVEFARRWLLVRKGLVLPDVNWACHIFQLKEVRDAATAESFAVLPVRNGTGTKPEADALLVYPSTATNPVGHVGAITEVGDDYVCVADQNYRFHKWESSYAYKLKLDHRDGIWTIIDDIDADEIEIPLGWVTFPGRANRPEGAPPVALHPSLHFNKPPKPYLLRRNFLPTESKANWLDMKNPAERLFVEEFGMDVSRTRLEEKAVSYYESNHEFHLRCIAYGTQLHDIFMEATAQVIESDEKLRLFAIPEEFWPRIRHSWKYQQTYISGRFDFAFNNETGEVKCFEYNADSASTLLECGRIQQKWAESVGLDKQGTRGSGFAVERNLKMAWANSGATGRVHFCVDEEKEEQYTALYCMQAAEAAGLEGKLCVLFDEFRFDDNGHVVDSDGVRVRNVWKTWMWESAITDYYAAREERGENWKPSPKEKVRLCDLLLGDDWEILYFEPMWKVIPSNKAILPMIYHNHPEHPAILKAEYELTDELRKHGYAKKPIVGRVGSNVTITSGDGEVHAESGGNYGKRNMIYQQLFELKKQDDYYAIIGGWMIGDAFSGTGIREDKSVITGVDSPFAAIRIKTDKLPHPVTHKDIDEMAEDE
In short: (§1)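 Recombinant TryS end-point assay in 100 mM HEPES pH 7.4 with 5 mM DTT, 10 mM MgSO4 and 0.5 mM EDTA. ATP was 150 µM and spermidine 2 mM. GSH was 0.25 mM for LiTryS, 0.05 mM for TbTryS and 0.57 mM for TcTryS. Enzyme started the reaction and BIOMOL Green stopped it after 15 min. A650 was read after 20 min at room temperature. Values were corrected with no-enzyme blanks and for compound interference with phosphate. At least quadruplicates; IC50 is given ± 2σn-1.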

[2] = test system: L. braziliensis amastigotes; assay: Macrophage infection assay, L. braziliensis amastigotes; format: cell-based, Leishmania braziliensis; conditions: for activity at 10 µM: Leishmania braziliensis, Macrophage, read-out: % infection by L. braziliensis at 10 µM; for SI, L. braziliensis amastigotes: selectivity index, macrophage CC50 and amastigote EC50
In short: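 J774 macrophages were plated on coverslips at 1 × 10^5 cells/mL in DMEM with 1% FBS. They were infected with stationary-phase L. braziliensis promastigotes (MHOM/BR/01/BA788; 1:20) for 2 h at room temperature, then 22 h at 35 °C. After washing, cells got test compound (5 or 10 µM, or 10–0.01 µM) in 1% DMSO for 24 h at 37 °C and 5% CO2. Cells were EtOH-fixed and DAPI-stained, and 100–200 macrophages were imaged. % infected cells is relative to DMSO.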

Cytotoxicity assay = format: cell-based, mouse; conditions: mouse, J774 macrophages (ATCC TIB67), non-infected
In short: (§2)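 J774 mouse macrophages were grown in DMEM with 10% FBS and penicillin/streptomycin at 37 °C in humidified 5% CO2. Cells were seeded at 6 × 10^4 cells/mL and exposed the next day for 24 h to test compound at 100 to 0.001 µM (200 µM for one compound). The WST-1 signal was read at A450. % cytotoxicity was calculated against DMSO-treated and untreated cells, and CC50 is given ± σn–1.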

[3] = test system: Mouse macrophages from the cell line J774; assay: Cytotoxicity assay; format: cell-based; conditions: 24 h, non-infected J774; for CC50: read-out: CC50, macrophages
In short: as §2

TbTryS = target: T2, TbTryS (Trypanosoma brucei brucei, UniProt Q8IEX1); assay: TryS activity end-point assay; format: biochemical; conditions: IC50 value, TbTryS, ± 2σ; ~30 assumed for 50 ± 5% inhibition at 30 µM
T2 sequence (Q8IEX1 1-627): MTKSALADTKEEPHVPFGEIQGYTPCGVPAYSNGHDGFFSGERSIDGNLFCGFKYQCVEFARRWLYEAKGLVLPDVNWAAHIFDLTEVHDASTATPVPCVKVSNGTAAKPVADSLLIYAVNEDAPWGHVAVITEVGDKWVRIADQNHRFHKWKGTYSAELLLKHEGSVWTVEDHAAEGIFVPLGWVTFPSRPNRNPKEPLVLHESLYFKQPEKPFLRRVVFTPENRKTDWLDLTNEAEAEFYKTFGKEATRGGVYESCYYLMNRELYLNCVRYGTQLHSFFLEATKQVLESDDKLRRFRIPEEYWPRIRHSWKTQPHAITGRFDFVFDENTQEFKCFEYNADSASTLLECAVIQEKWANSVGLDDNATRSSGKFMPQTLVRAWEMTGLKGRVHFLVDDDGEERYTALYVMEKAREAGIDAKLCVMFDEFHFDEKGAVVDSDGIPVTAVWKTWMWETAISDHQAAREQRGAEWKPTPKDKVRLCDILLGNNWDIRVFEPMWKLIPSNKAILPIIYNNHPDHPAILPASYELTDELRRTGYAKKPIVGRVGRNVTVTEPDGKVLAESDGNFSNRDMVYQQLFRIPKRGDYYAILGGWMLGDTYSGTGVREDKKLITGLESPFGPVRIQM
In short: as §1

[4] = 24 h, relative to infected non-treated macrophages

## O=C(CN1C(=O)Cc2c([nH]c3ccc(Br)cc23)-c2ccc(Cl)cc21)Nc1ncco1 [Compound 18]
[1]; read-out: IC50 value, LiTryS
  IC50: 20.1 ± 1.5 µM

## CN(C)C(=O)CN1C(=O)Cc2c([nH]c3ccc(Br)cc23)-c2ccc(Cl)cc21 [Compound 10]
[2]; [4]
  % infection by L. braziliensis at 5 µM: 72 ± 4 at 5 µM %
Cytotoxicity assay
  cytotoxicity at 24 h, 100 µM: 21 ± 1%
[1]; IC50 value, LiTryS
  IC50: 0.5 µM

## CC(C)(C)OC(=O)CN1C(=O)Cc2c([nH]c3ccc(Br)cc23)-c2ccc(Cl)cc21 [Compound 6]
[2]; 10 µM, 24 h, relative to infected non-treated macrophages
  % infection by L. braziliensis at 10 µM: 89 ± 13%
[3]; 100 µM
  % cytotoxicity at 100 µM, macrophages: 64 ± 0%
[1]; read-out: IC50 value, LiTryS
  IC50: 2.4 ± 0.3 µM

## CN1CCN(CCNC(=O)CN2C(=O)Cc3c([nH]c4ccc(Br)cc34)-c3ccc(Cl)cc32)CC1 [Compound 33]
[1]; IC50 value, LiTryS
  IC50: 1.1 ± 0.3 µM

## O=C(CN1C(=O)Cc2c([nH]c3ccc(Br)cc23)-c2ccc(Cl)cc21)Nc1ccccc1 [Compound 19]
TbTryS
  IC50: 30 µM
[1]; IC50 value, LiTryS
  IC50: ~30 µM

## NCCCCNC(=O)CN1C(=O)Cc2c([nH]c3ccc(Br)cc23)-c2ccc(Cl)cc21 [Compound 35]
[2]; 24 h
  activity at 10 µM: 116 ± 3%
Cytotoxicity assay
  cytotoxicity at 24 h, 100 µM: 0%
[1]; IC50 value, LiTryS
  IC50: 0.4 ± 0.1 µM

## O=C(CN1C(=O)Cc2c([nH]c3ccc(Br)cc23)-c2ccc(Cl)cc21)NC1=NCCS1 [Compound 17]
[1]; IC50 value, LiTryS
  IC50: ~30 µM

## O=C(CN1C(=O)Cc2c([nH]c3ccc(Br)cc23)-c2ccc(Cl)cc21)N1CCOCC1 [Compound 26]
[2]; 24 h
  activity at 10 µM: 29 ± 3%
[2]
  SI, L. braziliensis amastigotes: 6
[3]
  CC50: 10.2 ± 0.2 µM
[1]; IC50 value, LiTryS
  IC50: 2.8 ± 0.7 µM

## O=C1Cc2c([nH]c3ccc(Br)cc23)-c2ccc(Cl)cc2N1CCO [Compound 2]
[1]; read-out: IC50 value, LiTryS
  IC50: ~30 µM

## CNC(=O)CN1C(=O)Cc2c([nH]c3ccc(Br)cc23)-c2ccc(Cl)cc21 [Compound 9]
[2]; 24 h
  activity at 10 µM: 107 ± 2%
Cytotoxicity assay
  cytotoxicity at 24 h, 100 µM: 93 ± 4%
[1]; IC50 value, LiTryS
  IC50: 0.8 ± 0.1 µM

## NC(=O)CN1C(=O)Cc2c([nH]c3ccc(Br)cc23)-c2ccc(Cl)cc21 [Compound 7]
[1]; IC50 value, LiTryS
  IC50: 5.1 ± 0.5 µM

## CCOC(=O)CN1C(=O)Cc2c([nH]c3ccc(Br)cc23)-c2ccc(Cl)cc21 [Compound 5]
[1]
  % TryS inhibition at 30 µM, LiTryS: 36.2 ± 3.6%

## O=C(CN1C(=O)Cc2c([nH]c3ccc(Br)cc23)-c2ccc(Cl)cc21)N1CCCCC1 [Compound 24, 9-Bromo-3-chloro-5-[2-oxo-2-(piperidin-1-yl)ethyl]-7,12-dihydrobenzo[2,3]azepino-[4,5-b]indol-6(5H)-one]
[1]
  % TryS inhibition at 30 µM, LiTryS: 38.6 ± 1.3%

## CC(C)(C)OC(=O)NCCNC(=O)CN1C(=O)Cc2c([nH]c3ccc(Br)cc23)-c2ccc(Cl)cc21 [Compound 29]
[1]
  % TryS inhibition at 30 µM, LiTryS: 36.7 ± 5.9%

## CC(C)(C)OC(=O)N1CCN(C(=O)CN2C(=O)Cc3c([nH]c4ccc(Br)cc34)-c3ccc(Cl)cc32)CC1 [Compound 22]
[1]; IC50 value, LiTryS
  IC50: 30 µM and ~30 µM

## O=C(O)CN1C(=O)Cc2c([nH]c3ccc(Br)cc23)-c2ccc(Cl)cc21 [Compound 3]
[1]
  % TryS inhibition at 30 µM, LiTryS: inactive

## CCN(CC)C(=O)CN1C(=O)Cc2c([nH]c3ccc(Br)cc23)-c2ccc(Cl)cc21 [Compound 12]
[2]; 24 h
  activity at 10 µM: 82 ± 14%
TbTryS
  IC50: ~30 µM
Cytotoxicity assay
  cytotoxicity at 24 h, 100 µM: 24 ± 8%
[1]; IC50 value, LiTryS
  IC50: 0.5 ± 0.1 µM

## O=C(CN1C(=O)Cc2c([nH]c3ccc(Br)cc23)-c2ccc(Cl)cc21)NCCO [Compound 13]
[1]; IC50 value, LiTryS
  IC50: 2.3 ± 0.3 µM

## O=C(CN1C(=O)Cc2c([nH]c3ccc(Br)cc23)-c2ccc(Cl)cc21)N1CCN(c2ncccn2)CC1 [Compound 23]
[1]; IC50 value, LiTryS
  IC50: 12.5 ± 0.2 µM

## NCCNC(=O)CN1C(=O)Cc2c([nH]c3ccc(Br)cc23)-c2ccc(Cl)cc21 [Compound 27]
[2]; 24 h
  activity at 10 µM: 68 ± 1%
Cytotoxicity assay
  cytotoxicity at 24 h, 100 µM: 36 ± 1%

## O=C(CN1C(=O)Cc2c([nH]c3ccc(Br)cc23)-c2ccc(Cl)cc21)NCCN1CCCCC1 [Compound 31]
[2]; [4]
  % infection by L. braziliensis at 5 µM: 49 ± 3 at 5 µM %
[2]
  SI, L. braziliensis amastigotes: 2
[3]
  CC50: 9 ± 1 µM
[1]; IC50 value, LiTryS
  IC50: 0.8 ± 0.1 µM

## O=C(CN1C(=O)Cc2c([nH]c3ccc(Br)cc23)-c2ccc(Cl)cc21)N1CCCC1 [Compound 25]
[2]; 24 h
  activity at 10 µM: 68 ± 8%
Cytotoxicity assay
  cytotoxicity at 24 h, 100 µM: 69%
[1]; IC50 value, LiTryS
  IC50: 0.5 ± 0.2 µM

## COC(=O)CN1C(=O)Cc2c([nH]c3ccc(Br)cc23)-c2ccc(Cl)cc21 [Compound 4]
[1]; IC50 value, LiTryS
  IC50: 3 ± 0.7 µM

## O=C(CN1C(=O)Cc2c([nH]c3ccc(Br)cc23)-c2ccc(Cl)cc21)NCCN1CCOCC1 [Compound 30]
[1]; IC50 value, LiTryS
  IC50: 3.3 ± 0.1 µM

## NNC(=O)CN1C(=O)Cc2c([nH]c3ccc(Br)cc23)-c2ccc(Cl)cc21 [Compound 8]
[1]; IC50 value, LiTryS
  IC50: 4 ± 0.5 µM

## O=C(CN1C(=O)Cc2c([nH]c3ccc(Br)cc23)-c2ccc(Cl)cc21)NC(CO)(CO)CO [Compound 14]
[1]; IC50 value, LiTryS
  IC50: 5.2 ± 0.4 µM

## CCNC(=O)CN1C(=O)Cc2c([nH]c3ccc(Br)cc23)-c2ccc(Cl)cc21 [Compound 11]
[1]; IC50 value, LiTryS
  IC50: 1.5 ± 0.2 µM

## O=C(CN1C(=O)Cc2c([nH]c3ccc(Br)cc23)-c2ccc(Cl)cc21)NCCN1CCNCC1 [Compound 32]
[2]; 24 h
  activity at 10 µM: 139 ± 2%
Cytotoxicity assay
  cytotoxicity at 24 h, 100 µM: 24 ± 3%
[1]; IC50 value, LiTryS
  IC50: 0.6 ± 0.1 µM

## CC(C)(C)NC(=O)CN1C(=O)Cc2c([nH]c3ccc(Br)cc23)-c2ccc(Cl)cc21 [Compound 15]
[2]; 24 h
  activity at 10 µM: 104 ± 1%
Cytotoxicity assay
  cytotoxicity at 24 h, 100 µM: 48 ± 8%
[1]; IC50 value, LiTryS
  IC50: 2.3 ± 0.4 µM

## CCN(CC)CCNC(=O)CN1C(=O)Cc2c([nH]c3ccc(Br)cc23)-c2ccc(Cl)cc21 [Compound 28]
[2]; [4]
  % infection by L. braziliensis at 5 µM: 38 ± 1 at 5 µM %
[2]
  SI, L. braziliensis amastigotes: 2
[3]
  CC50: 6 ± 1 µM
[1]; IC50 value, LiTryS
  IC50: 0.5 ± 0.1 µM
